Assay outcomes from PubChem BioAssay.
This is a sample that favours compounds with a hit; in the whole collection about 4.6% have one here.
ALR inh: inhibitors of human ALR sulfhydryl oxidase, primary screen, biochemical, H2O2 detection, HRP-luminol luminescence, single point | actives 3.8% (n = 290,000) | inhibition, % (test concentration not listed) | FAD-linked sulfhydryl oxidase ALR (Homo sapiens), P55789 | AID 485317, 2010 | purified ALR, DTT oxidation;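 active = mean replicate inhibition above about 79%, with every replicate also reaching it, limit read from the data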
Target sequence (P55789 whole entry, looked up): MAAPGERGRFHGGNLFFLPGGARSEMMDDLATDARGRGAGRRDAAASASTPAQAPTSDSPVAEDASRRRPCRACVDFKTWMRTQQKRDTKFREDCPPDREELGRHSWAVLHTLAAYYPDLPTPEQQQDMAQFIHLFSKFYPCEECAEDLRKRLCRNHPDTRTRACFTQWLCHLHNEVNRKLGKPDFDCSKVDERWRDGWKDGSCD
Rtt109 Vps75: inhibitors of C. albicans Rtt109/Vps75 HAT, primary screen, biochemical, ThioGlo CoA-SH fluorescence, plate reader | purified Rtt109/Vps75, 4 h | inhibition, % at 34.9 µM | actives 0.16% (n = 330,000) | Histone acetyltransferase RTT109 (Candida albicans (strain SC5314 / ATCC MYA-2876)), …;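 active = inhibition of at least 50% in every replicate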
FAS-TE inh: FAS thioesterase domain inhibitors, primary screen, biochemical, fluorescence intensity, uHTS | recombinant FAS-TE, OMFH fluorogenic substrate, fluorescence endpoint | inhibition, % at 15 µM | actives 0.67% (n = 360,000) | AID 602261, 2012;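 active = compounds whose normalised, plate-corrected inhibition of enzyme fluorescence in the single-dose primary screen is 50% or more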;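 note: 0% = DMSO with enzyme and 100% = substrate without enzyme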
HDAC3 inh: HDAC3 deacetylase inhibitors, primary screen, biochemical, fluorescence, cell-free homogeneous; Histone deacetylase 3 (Homo sapiens), O15379; recombinant HDAC3, fluorogenic peptide/trypsin coupled; inhibition, % at 8.3 µM; actives 0.15% (n = 320,000); in the data active = inhibition above about 26%, passing the limit was not always enough
Target sequence (O15379 whole entry, looked up): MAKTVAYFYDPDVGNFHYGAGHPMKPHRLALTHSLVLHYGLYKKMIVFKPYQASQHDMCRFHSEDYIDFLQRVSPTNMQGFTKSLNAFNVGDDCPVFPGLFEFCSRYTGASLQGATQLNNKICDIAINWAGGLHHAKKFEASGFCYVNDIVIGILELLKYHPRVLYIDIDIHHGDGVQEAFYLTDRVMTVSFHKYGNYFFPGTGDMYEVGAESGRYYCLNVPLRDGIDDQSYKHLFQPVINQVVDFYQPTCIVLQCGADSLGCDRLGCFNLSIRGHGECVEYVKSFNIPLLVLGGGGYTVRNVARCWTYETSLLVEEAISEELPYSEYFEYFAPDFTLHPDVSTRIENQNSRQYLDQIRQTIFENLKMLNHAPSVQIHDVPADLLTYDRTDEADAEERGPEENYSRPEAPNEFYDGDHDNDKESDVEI
UCH37 inh: inhibitors of human UCH37 deubiquitinase, primary screen, biochemical, Ub-AMC cleavage, fluorescence | Ubiquitin carboxyl-terminal hydrolase isozyme L5 (Homo sapiens), Q9Y5K5 | purified proteasome/UCH37 | inhibition, % (test concentration not listed) | actives 0.33% (n = 330,000) | AID 588478, 2011;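 active = mean inhibition over replicate wells above about 20%, limit read from the data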;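 note: 0% = compound-free wells with enzyme and 100% = wells lacking proteasome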
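Signal – fluorescence, ex 355 nm, em 460 nm · System – Proteasome-bound UCH37 · Input – 0.15 nM proteasome as dispensed · Timing – 30 min preincubation with enzyme, 25 min cleavage at room temperature · Read-out basis – percent inhibition of cleavage signal versus uninhibited and no-proteasome wells · Medium – Tris-HCl pH 7.4 with ATP-MgCl2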
M18AAP inhibitor: PfM18AAP inhibitors, malaria aminopeptidase, primary screen, biochemical, QFRET, recombinant enzyme. M18 aspartyl aminopeptidase (Plasmodium falciparum 3D7). AID 1822, 2009. actives 1.2% (n = 290,000). inhibition, % at 7.35 µM. H-Glu-NHMec fluorogenic cleavage;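 active = inhibition above the campaign mean inhibition over all tested compounds plus 3 SD, cut at about 28% in these data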;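 note: 0% = plate median of test compound wells and 100% = 2 mM ZnCl2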
FAS-TE inh conf: FAS thioesterase domain inhibitors, confirmation, biochemical, fluorescence intensity, single concentration; shares compounds with FAS-TE inh; recombinant FAS-TE, OMFH fluorogenic substrate; inhibition, % at 15 µM; actives 45% (n = 2,300);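 active = compounds inhibiting the enzyme by at least 50% at 15 µM in any one of the replicates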;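 note: 0% = enzyme with DMSO only and 100% = wells lacking enzyme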
The depositor's hits bear a star; · = no result given.

SMILES	ALR inh	Rtt109 Vps75	FAS-TE inh	HDAC3 inh	UCH37 inh	M18AAP inhibitor	FAS-TE inh conf
O=C(Cn1cc([N+](=O)[O-])cn1)N1CCc2ccccc2C1	-1.8	4.2	55.7*	5.7	3.5	-2.5	57.7*
Cc1cccc(C2=NN(c3ccccc3)[C@@H](C(=O)N3CCOC3=O)[C@@H]2c2ccc(Cl)cc2)c1	·	-5.2	56.2*	·	-237.1	·	17.8
CC(CC(=O)Nc1ccc2c(c1)OCCO2)=NNC(=O)COc1ccccc1	·	·	·	·	-1.0	·	·
Cc1cc(C)n2c(Nc3c(C)cccc3C)c(-c3ccccn3)nc2n1	·	·	-19.2	·	·	·	·
O=C(CN(CCc1ccccc1)S(=O)(=O)c1ccc(Cl)cc1)NN=Cc1ccccc1C(=O)O	·	·	·	·	1.0	·	·
O=C(NN=Cc1ccncc1)c1cccc(S(=O)(=O)N2CCCC2)c1	·	·	·	·	5.0	·	·
CCc1ccc([C@H]2[C@@H]3C(=O)C[C@@H]4C(=O)N(Cc5ccccc5)C(=O)[C@@H]4[C@@H]3CN2S(=O)(=O)c2ccc(C)cc2)cc1	·	·	59.2*	·	·	·	12.4
COc1cc(/C=C2\SC(=O)N(Cc3ccc(Cl)cc3)C2=O)cc([N+](=O)[O-])c1O	·	3.9	72.3*	·	21.9*	3.2	38.3
O=C(c1cccc(NS(=O)(=O)c2ccc(F)c(F)c2)c1)N1CCN(C(c2ccccc2)c2ccccc2)CC1	-2.8	29.5	90.1*	-0.2	7.5	-1.5	45.1
CC(=NNc1cc(C)nc(-c2ccccc2)n1)c1cccc([N+](=O)[O-])c1	·	·	·	·	5.0	·	·
Cc1cccc(N2CCN(C(=O)COc3ccc4ccc(=O)oc4c3)CC2)c1C	-2.3	9.4	70.0*	2.5	-1.0	-1.1	83.3*
COc1ccc(Cc2c(N)nc(N)nc2N)cc1	-3.8	-0.8	-5.0	-6.6	4.5	-1.0	·
CC1=C(C(=O)OCC(Br)(Br)Br)C(c2cccc([N+](=O)[O-])c2)NC(=O)N1CCCC(=O)O (stereo unspecified)	-15.3	4.6	56.5*	2.4	3.1	·	65.0*
Cc1cccc(-c2n[nH]c(=S)n2N=Cc2ccco2)c1	·	·	·	·	6.1	·	·
O=S(=O)(/N=C(/Sc1ccccc1)c1ccccc1)c1ccccc1	97.9*	-3.1	56.8*	-0.8	·	1.2	31.6
CCOc1ccc(NC(=O)N(C2CCCCCC2)C2CCN(C(C)=O)CC2)cc1	-59.9	3.0	-0.7	-1.4	-1.5	-4.0	·
O=C(CN1CCSC1=NCc1ccccc1)c1ccc(Cl)c(Cl)c1	-7.6	2.7	53.9*	-2.6	0.1	-3.5	41.1
COc1cc(OC)c(C=NNC(=O)c2ccc(NC(C)=O)cc2)cc1Br	·	·	·	·	-18.7	·	·
Oc1ccc(C(=S)N2CCN(c3cccc(Cl)c3)CC2)cc1	9.4	18.0	3.0	5.7	3.6	21.1	·
CN(C)c1ccc(/C=C(\NC(=O)c2ccccc2)C(=O)NCCN2CCOCC2)cc1	·	3.0	0.9	7.3	16.0	8.7	·
Cc1cccn2c(=O)c(/C=C(\C#N)S(=O)(=O)c3ccccc3)c(N3CCN(c4ccccc4)CC3)nc12	1.9	-2.9	66.1*	-1.1	-4.4	-4.3	0.2
O=C(c1cc2cc([N+](=O)[O-])ccc2oc1=O)N1CCN(C2CCCCC2)CC1	0.2	8.8	61.1*	2.1	2.7	0.3	47.2*
CCN(CC)C(=O)C(=O)NN=Cc1ccc(C(=O)O)cc1	·	·	·	·	0.9	·	·
COc1ccc2c(c1)c(CC(=O)Nc1ccc(C(C)=O)cc1)c(C)n2C(=O)c1ccc(Cl)cc1	·	-15.4	54.1*	5.7	3.5	5.7	29.5
COc1ccc(/C=C2\Oc3cc(OCC(=O)N4CCC[C@H]4C(=O)O)ccc3C2=O)c(OC)c1	51.5	-86.0	-4.7	0.7	3.3	6.2	·
SMILES	ALR inh	Rtt109 Vps75	FAS-TE inh	HDAC3 inh	UCH37 inh	M18AAP inhibitor	FAS-TE inh conf
CC(=NNC(=O)c1cc(Cl)ccc1O)C12CC3CC(CC(C3)C1)C2	·	·	·	·	-92.2	·	·
COC(=O)[C@H](C)NC(=O)NCCC1=CCCCC1	11.5	-2.7	-8.1	-5.0	8.0	-0.3	·
COc1cc(C=NNC(=O)C(C)Nc2n[nH]c(=O)[nH]c2=O)ccc1O (stereo unspecified)	·	·	·	·	1.8	·	·
COc1cccc(NC(=O)c2cc([N+](=O)[O-])ccc2NC(=O)CNCC2CCCO2)c1 (stereo unspecified)	99.6*	1.7	51.7*	4.8	3.2	12.9	57.4*
COc1ccc(Cl)cc1NC(=O)CN(C)C(=O)c1sc2ccccc2c1Cl	-0.6	-1.4	51.4*	9.3	-1.7	·	34.8
COc1cccc(NC(=O)CN2C(=O)CSc3ccc(S(=O)(=O)N4CCC(C)CC4)cc32)c1	-3.0	-0.4	65.1*	-1.1	6.2	-1.7	72.2*
O=C(NC1CCSC1=O)c1ccc(Oc2ccc(F)cc2)nc1 (stereo unspecified)	-22.0	-5.7	-0.6	-5.5	2.7	9.4	·
O=C(Nc1ccc(Cl)cc1)c1nc[nH]c1C(=O)NCCN(CCNC(=O)c1[nH]cnc1C(=O)Nc1ccc(Cl)cc1)CCNC(=O)c1[nH]cnc1C(=O)Nc1ccc(Cl)cc1	3.7	4.1	58.5*	-1.2	·	·	9.4
O=C(NNC(=S)Nc1ccccc1)c1cccs1	30.9	-7.1	-11.7	4.3	4.2	10.4	·
COCC(=O)/C=C1\Sc2ccccc2N1C	0.4	2.6	-6.9	-1.7	19.0	9.1	·
CCc1ccc(NSc2ccccc2[N+](=O)[O-])cc1	-18.8	32.2	51.2*	7.9	6.7	19.7	0.1
CC1CC(=N/N=C2/NC(=O)CS2)CC(C)(C)C1 (stereo unspecified)	·	·	·	·	1.1	·	·
C[C@]12C(=O)N(c3ccc(C(F)(F)F)cc3)C(=O)N1[C@H]1c3ccccc3OC[C@@H]1[C@H]2c1ccccc1	-1.9	0.3	81.8*	1.0	4.1	·	21.2
Cc1ccc(S(=O)(=O)c2c(C(=O)c3ccccc3)cnc3cc4c(cc23)OCCO4)cc1	-12.0	-6.2	69.8*	9.3	-23.3	-8.0	36.8
CC(=O)Nc1cccc(C(C)=NNC(=S)NC(C)C)c1	·	·	·	·	2.2	·	·
